Screening data deposited in PubChem by several laboratories.
Compounds with a hit are over-represented: about 2.6% of the library has one in this group of screens.
CHT allo act – allosterically activates the human high affinity choline transporter. Q9GZV3. CHT-expressing cells, membrane potential dye, choline EC20; active compounds read high; LV-AA mutant CHT in HEK293 cells. B-score at 10 µM. hit rate 0.49% among 310,000;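 active means initial fluorescence not abnormally high and integrated response B-score, plate-corrected, over 3 SD above library mean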
Rad51 HR inh – Rad51 (human) homologous recombination inhibition; Q06609; hRad51 DNA strand exchange, fluorescence dequenching; hit rate 0.085% among 200,000; inhibition, % at 10 µM; AID 1385;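 active means inhibition above 40% at the single screening dose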;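 further: 0% = DMSO control wells and 100% = blanks with heterologous ssDNA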
Target sequence (Q06609 whole entry, looked up): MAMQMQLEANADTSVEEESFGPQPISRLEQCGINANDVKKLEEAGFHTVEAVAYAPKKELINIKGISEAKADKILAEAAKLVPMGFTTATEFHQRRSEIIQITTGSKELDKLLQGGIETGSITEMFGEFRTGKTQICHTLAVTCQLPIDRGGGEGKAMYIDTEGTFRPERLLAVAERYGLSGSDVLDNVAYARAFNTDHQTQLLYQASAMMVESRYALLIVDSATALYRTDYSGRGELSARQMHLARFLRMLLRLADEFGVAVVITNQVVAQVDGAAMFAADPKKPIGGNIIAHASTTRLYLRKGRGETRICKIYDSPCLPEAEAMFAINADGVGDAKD
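System: human Rad51 nucleoprotein filaments preassembled on unlabelled ssDNA. Reagent: labelled 47-mer dsDNA for strand exchange. Schedule: 30-min compound preincubation and 15-min exchange, both room temperature. Measured by: FRET fluorescence dequenching, excitation 485 nm, emission 520 nm. Read-out: Fluorescence-based percent inhibition, control- and blank-normalised. Benchmarks: plate controls and plate blanks.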
CHT block – inhibitors of human choline transporter CHT; CHT-expressing cells, membrane potential dye, choline response; active compounds read low; B-score at 10 µM; hit rate 0.86% among 310,000; AID 488975;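 active means B-score over 3 SD under the library average, and starting fluorescence ratio not unusually high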;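 further: choline stimulus applied at its EC90 after an EC20 pre-addition; B-score computed on integrated fluorescence ratio after choline addition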
KCC2 mod – modulates chloride dependent transport by human KCC2. Q9H2X9. KCC2 cells, thallium flux FluoZin-2 fluorescence. B-score of Tl+ flux slope (higher = more flux/activation; lower = inhibition) at 10 µM. hit rate 2.2% among 190,000;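 active means thallium flux slope and its plate-corrected score both differing from the plate sample mean at a set confidence after two filtering rounds, in either direction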;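 further: slope of fluorescence scaled to starting intensity during 10 to 20 s after thallium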
An asterisk follows results filed as active; ! = a repeat was not active.

How did S=C1CN=C(c2ccccc2Cl)c2cc(Cl)ccc2N1 do in these assays?
CHT allo act: inactive; CHT block: inactive; KCC2 mod: 5.8*

Results for O=[N+]([O-])c1ccc(N2CCNCC2)cc1NC1CC1 ?
CHT allo act: 6.4*; CHT block: inactive

How did COc1cc2c(c(OC)c1OC)-c1ccc(O)cc1[C@@H](NC(C)=O)CC2 do in these assays?
CHT allo act: 8*; CHT block: inactive

How did O=c1[nH]c(N2CCN(Cc3ccc4c(c3)OCO4)CC2)nc2c1CCC2 do in these assays?
CHT allo act: inactive; Rad51 HR inh: 84*; CHT block: inactive

Results for CCCCn1c(N)c(C(=O)NCCN2CCOCC2)c2nc3ccccc3nc21 ?
CHT allo act: inactive; Rad51 HR inh: 8; CHT block: inactive; KCC2 mod: -0.21

Results for Cc1ccc(-c2cc(-c3ccccc3)cc(-c3ccccc3)[n+]2-c2ccccc2)cc1 ?
CHT allo act: inactive; CHT block: inactive

What do the screens show for `CC1=CC(C)C(COC(N)=O)(COC(N)=O)C(C)C1` (stereo unspecified)?
CHT allo act: inactive; Rad51 HR inh: 48*; CHT block: inactive; KCC2 mod: -0.24

Results for CCc1nc2ccc(N3CCN(C)CC3)cc2nc1CC ?
CHT allo act: inactive; Rad51 HR inh: -2; CHT block: inactive; KCC2 mod: -0.5

What do the screens show for `CC[N+](C)(CC)CCCCOc1ccc2c(c1)C(=O)c1cc(OCCCC[N+](C)(CC)CC)ccc1-2`?
CHT allo act: inactive; Rad51 HR inh: 42*; CHT block: inactive; KCC2 mod: 0

Results for COc1ccc(CNCCc2cccc(F)c2)c2ccccc12 ?
CHT allo act: inactive; CHT block: -7.2*

Results for COc1ccc2c(c1)/C(=C/c1cnc[nH]1)C(=O)N2 ?
CHT allo act: 8.8*; CHT block: inactive

What do the screens show for `C[N+](C)(C)CC(=O)O`?
CHT allo act: inactive; CHT block: inactive

Results for O=[N+]([O-])c1ccc(N2CCNCC2)cc1N1CCCCC1 ?
CHT allo act: inactive; Rad51 HR inh: -2; CHT block: inactive; KCC2 mod: 0.016

Results for CCNc1cc(N2CCNCC2)ccc1[N+](=O)[O-] ?
CHT allo act: 7.3*; Rad51 HR inh: -10; CHT block: inactive; KCC2 mod: -0.8

How did C/C=C(\C)C(=O)OC1C(C)=C2C(C1OC(=O)CCCCC)C(C)(OC(C)=O)CC(OC(=O)CCC)C1(O)C2OC(=O)C1(C)O (stereo unspecified) do in these assays?
CHT allo act: 8*; Rad51 HR inh: 4; CHT block: inactive; KCC2 mod: -0.59

Results for COC(=O)C1=C(c2cccc(OC)c2OC)C[C@@H]2CC[C@H]1N2C(=O)N1CCCC1 ?
CHT allo act: inactive; Rad51 HR inh: 11; CHT block: inactive

Results for CC/C(=C\C=C\[C@@H]1C=C[C@@H]2CCC[C@H]2[C@@H]1C(=O)c1ccc[nH]1)[C@@H]1O[C@@H]([C@@H](C)C(=O)O)CC[C@@H]1C ?
CHT allo act: inactive; Rad51 HR inh: -8; CHT block: -5.5*; KCC2 mod: 3.4*

How did Cc1cc2c(C(C)C)c(O)c(O)c(C=O)c2c(O)c1-c1c(C)cc2c(C(C)C)c(O)c(O)c(C=O)c2c1O do in these assays?
Rad51 HR inh: -4; KCC2 mod: -7.2*!

What do the screens show for `O=C1CN(O)C(c2ccccc2)=c2cc(Br)ccc2=N1`?
CHT allo act: inactive; CHT block: inactive

How did Clc1ccc(C(Cn2ccnc2)OCc2csc3c(Cl)cccc23)c(Cl)c1 (stereo unspecified) do in these assays?
CHT allo act: inactive; CHT block: inactive

Results for Clc1ccccc1C1NCc2ccccc2-n2cccc21 (stereo unspecified) ?
CHT allo act: inactive; CHT block: inactive; KCC2 mod: -0.018

What do the screens show for `CN1CCc2nc3sc(C(=O)NC4CC4)c(N)c3cc2C1`?
CHT allo act: inactive; Rad51 HR inh: -3; CHT block: inactive; KCC2 mod: 0.58

Results for C=CCN1CC[C@]23c4c5ccc(O)c4O[C@H]2/C(=N/NC(=O)c2ccccc2)CC[C@@]3(O)[C@H]1C5 ?
CHT allo act: inactive; Rad51 HR inh: 0; CHT block: inactive
